For 11 compounds, IC50 results are on record in ChEMBL document CHEMBL4732029, “Synthesis and evaluation of bis(imino)anthracene derivatives as G-quadruplex ligands” (RSC Med Chem, 2021).

One test has as its system HeLa. Kind of test: Cytotoxicity against human HeLa cells assessed as reduction in cell viability incubated for 24 hrs by presto blue assay. The format is functional, cell-based. An outline of the steps: (§1)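 HeLa cells (ATCC CCL-2) were exposed to each compound at 100, 30, 10 and 1 µM for 24 h. Viability was read by PrestoBlue absorbance and normalized to a DMSO negative control; doxorubicin served as positive control. Data are mean and SEM. IC50 came from the percentage viability plotted against log concentration, with R squared reported.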
The term IC50 denotes the midpoint of a concentration-inhibition curve. For `C(=N\CCc1c[nH]c2ccccc12)/c1c2ccccc2c(/C=N/CCc2c[nH]c3ccccc23)c2ccccc12`, the IC50 came out at 30.6 µM.
Still for that read-out and setting: in the case of `Cc1cnc(/N=C/c2c3ccccc3c(/C=N/c3ncc(C)s3)c3ccccc23)s1` it was 20.5 µM; in that of `C(=N\Cc1ccc2c(c1)OCO2)/c1c2ccccc2c(/C=N/Cc2ccc3c(c2)OCO3)c2ccccc12`, 18 µM.
For `C(=N\CCN1CCCCC1)/c1c2ccccc2c(/C=N/CCN2CCCCC2)c2ccccc12`, the IC50 was 23.8 µM.

A further test has as its system HeLa. The experiment in a line: Cytotoxicity against human HeLa cells. Format: functional, cell-based. The gist of the method:
as §1
The compound `Cc1cnc(CNC(=O)c2c(=O)c3ccc(N4CCCN(C)CC4)nc3n3c2sc2ccccc23)cn1` [CX-5461] yielded an IC50 of 6.89 µM.
`COc1cccc2c1C(=O)c1c(O)c3c(c(O)c1C2=O)C[C@@](O)(C(=O)CO)C[C@@H]3O[C@H]1C[C@H](N2CCO[C@H](OC)C2)[C@H](O)[C@H](C)O1` [NEMORUBICIN] came in with an IC50 of 0.08 µM.
Consider `Cc1cc2c3c([n+](C)c4ccc(F)cc4c3c1)-c1cc(F)ccc1N2C`, for which 0.2 µM corresponded to half-maximal inhibition (IC50).
As for `COc1cccc2c1C(=O)c1c(O)c3c(c(O)c1C2=O)C[C@@](O)(C(=O)CO)C[C@@H]3O[C@H]1C[C@H](N)[C@H](O)[C@H](C)O1` [DOXORUBICIN], the IC50 was 0.374 µM.
In the case of `CN1CCC[C@H]1CCNC(=O)c1cn2c3c(c(N4CCC(c5cnccn5)C4)c(F)cc3c1=O)Oc1cc3ccccc3cc1-2` (stereo partly specified) [QUARFLOXIN], the IC50 turned out to be 4.44 µM.
Regarding `CN(C)CCNC(=O)c1cccn2c(=O)c3cc4ccccc4cc3nc12`, the IC50 came out at 0.46 µM.

For the next test, the system named is HeLa. The experiment in a line: Cytotoxicity against human HeLa cells assessed as reduction in cell viability incubated for 24 hrs by MTT assay. The format is functional, cell-based. A general note: Formazan colour is commonly taken as a measure of viable cells.
On to `CN(C)c1ccc(Nc2c3ccc(NC(=O)CCN4CCCC4)cc3nc3cc(NC(=O)CCN4CCCC4)ccc23)cc1`, for which the 50% inhibitory concentration (IC50) was determined as 5.25 µM.
